Test results: ChEMBL document CHEMBL3352171, “Synthesis and biological evaluation of andrographolide analogues as anti-cancer agents” (Eur J Med Chem, 2014)
The source made the active and inactive calls. The calls are words filed in the database; no cut-off is given here.

Columns and labels:
HEK293 [1] = assay: Cytotoxicity against HEK293 cells after 48 hrs by MTT assay; assay type: functional; conditions: Homo sapiens, HEK293, 48 h; read-out: LC50 (the source's name)
In short: (§1)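 Cells seeded at 10,000 per well and exposed to increasing compound concentrations for 48 h. After a PBS wash, MTT (2.5 mg/mL) was added for 6 h at 37 °C, then detergent (10% NP-40, 4 mM HCl), and absorbance was read at 570 nm. LC50 is the concentration causing 50% cell death. Values are means of three independent experiments.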

Vero = assay: Cytotoxicity against african green monkey Vero cells after 48 hrs by MTT assay; assay type: cell-based; conditions: chlorocebus sabaeus; in short: as §1
[2] = Retention time of the compound by HPLC method; assay type: physicochemical
HEK293 [3] = assay: Induction of apoptosis in HEK293 cells assessed as apoptotic nuclei formation at 10 uM after 48 hrs by DAPI staining based fluorescence microscopy; assay type: functional, cell-based; conditions: Homo sapiens
HEK293 [4] = assay: Induction of cell death in HEK293 cells at 15 to 20 uM after 48 hrs by DAPI staining based fluorescence microscopy; assay type: functional; conditions: Homo sapiens
HEK293 [5] = assay: Induction of apoptosis in HEK293 cells at 5 to 20 uM after 48 hrs by DAPI staining based fluorescence microscopy; assay type: functional, cell-based; conditions: Homo sapiens
MCF7 = assay: Cytotoxicity against human MCF7 cells after 48 hrs by MTT assay; assay type: functional; conditions: MCF7, 48 h, read-out: LC50 (the source's name); in short: as §1
[6] = Cytotoxicity against human MCF10A cells after 48 hrs by MTT assay; assay type: cell-based; conditions: mcf-10a; in short: as §1
HEK293 [7] = assay: Induction of apoptosis in HEK293 cells at 5 uM after 48 hrs by propidium iodide staining based flow cytometry (reference value: 24.26 +/- 0.8%); assay type: functional, Homo sapiens
HEK293 [8] = assay: Induction of apoptosis in HEK293 cells at 10 uM after 48 hrs by propidium iodide staining based flow cytometry (reference value: 24.26 +/- 0.8%); assay type: functional, Homo sapiens
HEK293 [9] = assay: Induction of apoptosis in HEK293 cells at 15 uM after 48 hrs by propidium iodide staining based flow cytometry (reference value: 24.26 +/- 0.8%); assay type: functional, Homo sapiens
HEK293 [10] = assay: Induction of apoptosis in HEK293 cells at 20 uM after 48 hrs by propidium iodide staining based flow cytometry (reference value: 24.26 +/- 0.8%); assay type: functional, Homo sapiens
HEK293 [11] = assay: Induction of cell cycle arrest in HEK293 cells assessed as accumulation at G1 phase at 5 uM after 48 hrs by propidium iodide staining based flow cytometry (reference value: 53.21 +/- 0.8%); assay type: functional, Homo sapiens
HEK293 [12] = assay: Induction of cell cycle arrest in HEK293 cells assessed as accumulation at G1 phase at 10 uM after 48 hrs by propidium iodide staining based flow cytometry (reference value: 53.21 +/- 0.8%); assay type: functional, Homo sapiens
HEK293 [13] = assay: Induction of cell cycle arrest in HEK293 cells assessed as accumulation at G1 phase at 15 uM after 48 hrs by propidium iodide staining based flow cytometry (reference value: 53.21 +/- 0.8%); assay type: functional, Homo sapiens
HEK293 [14] = assay: Induction of cell cycle arrest in HEK293 cells assessed as accumulation at G1 phase at 20 uM after 48 hrs by propidium iodide staining based flow cytometry (reference value: 53.21 +/- 0.8%); assay type: functional, Homo sapiens
HEK293 [15] = assay: Induction of cell cycle arrest in HEK293 cells assessed as accumulation at S phase at 5 uM after 48 hrs by propidium iodide staining based flow cytometry (reference value: 19.9 +/- 0.5%); assay type: functional, Homo sapiens
HEK293 [16] = assay: Induction of cell cycle arrest in HEK293 cells assessed as accumulation at S phase at 10 uM after 48 hrs by propidium iodide staining based flow cytometry (reference value: 19.9 +/- 0.5%); assay type: functional, Homo sapiens
HEK293 [17] = assay: Induction of cell cycle arrest in HEK293 cells assessed as accumulation at S phase at 15 uM after 48 hrs by propidium iodide staining based flow cytometry (reference value: 19.9 +/- 0.5%); assay type: functional, Homo sapiens
HEK293 [18] = assay: Induction of cell cycle arrest in HEK293 cells assessed as accumulation at S phase at 20 uM after 48 hrs by propidium iodide staining based flow cytometry (reference value: 19.9 +/- 0.5%); assay type: functional, Homo sapiens
HEK293 [19] = assay: Induction of cell cycle arrest in HEK293 cells assessed as accumulation at G2/M phase at 5 uM after 48 hrs by propidium iodide staining based flow cytometry (reference value: 2.63 +/- 0.7%); assay type: functional, Homo sapiens
HEK293 [20] = assay: Induction of cell cycle arrest in HEK293 cells assessed as accumulation at G2/M phase at 10 uM after 48 hrs by propidium iodide staining based flow cytometry (reference value: 2.63 +/- 0.7%); assay type: functional, Homo sapiens
HEK293 [21] = assay: Induction of cell cycle arrest in HEK293 cells assessed as accumulation at G2/M phase at 15 uM after 48 hrs by propidium iodide staining based flow cytometry (reference value: 2.63 +/- 0.7%); assay type: functional, Homo sapiens
HEK293 [22] = assay: Induction of cell cycle arrest in HEK293 cells assessed as accumulation at G2/M phase at 20 uM after 48 hrs by propidium iodide staining based flow cytometry (reference value: 2.63 +/- 0.7%); assay type: functional, Homo sapiens
HEK293 [23] = assay: Induction of apoptosis in HEK293 cells at 20 uM after 48 hrs by propidium iodide staining based flow cytometry relative to untreated control; assay type: functional, Homo sapiens
HEK293 [24] = assay: Increase in caspase-3 expression in HEK293 cells at LC50 level after 48 hrs by immunocytochemistry; assay type: functional, cell-based; conditions: Homo sapiens
[25] = target: T1, Nuclear factor NF-kappa-B complex (Homo sapiens) (UniProt Q00653+P19838+Q04206); assay: Inhibition of NFkappaB (unknown origin) expressed in HEK293 cells assessed as reduction in transcriptional activity after 48 hrs by luciferase reporter gene assay; assay type: cell-based
T1 sequence (P19838 whole entry, looked up): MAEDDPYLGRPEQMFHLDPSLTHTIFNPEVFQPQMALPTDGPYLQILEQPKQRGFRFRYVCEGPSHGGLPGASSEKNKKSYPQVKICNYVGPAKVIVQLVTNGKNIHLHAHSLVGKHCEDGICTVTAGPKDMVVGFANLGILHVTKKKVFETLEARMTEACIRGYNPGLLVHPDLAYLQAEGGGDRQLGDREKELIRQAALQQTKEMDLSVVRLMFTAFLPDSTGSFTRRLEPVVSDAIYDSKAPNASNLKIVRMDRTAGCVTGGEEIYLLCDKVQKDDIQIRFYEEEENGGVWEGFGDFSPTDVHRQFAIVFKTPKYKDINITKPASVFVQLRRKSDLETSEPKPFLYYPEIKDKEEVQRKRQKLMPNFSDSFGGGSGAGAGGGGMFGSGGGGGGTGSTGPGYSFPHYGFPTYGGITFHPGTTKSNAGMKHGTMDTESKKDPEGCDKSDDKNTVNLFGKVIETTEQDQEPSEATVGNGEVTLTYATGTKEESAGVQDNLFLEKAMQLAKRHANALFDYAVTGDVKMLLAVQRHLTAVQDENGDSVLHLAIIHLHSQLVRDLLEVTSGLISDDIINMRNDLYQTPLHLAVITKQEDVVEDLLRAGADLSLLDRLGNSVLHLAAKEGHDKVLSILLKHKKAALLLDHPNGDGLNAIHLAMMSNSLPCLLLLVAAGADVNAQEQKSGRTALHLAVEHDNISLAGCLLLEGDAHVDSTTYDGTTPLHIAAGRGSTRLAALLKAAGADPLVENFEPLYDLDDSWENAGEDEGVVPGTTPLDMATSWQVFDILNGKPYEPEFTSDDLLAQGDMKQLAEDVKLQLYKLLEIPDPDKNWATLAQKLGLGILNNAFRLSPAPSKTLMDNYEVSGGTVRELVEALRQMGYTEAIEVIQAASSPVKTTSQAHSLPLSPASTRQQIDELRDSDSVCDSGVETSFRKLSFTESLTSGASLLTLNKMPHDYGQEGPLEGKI
T1 sequence (Q00653 whole entry, looked up): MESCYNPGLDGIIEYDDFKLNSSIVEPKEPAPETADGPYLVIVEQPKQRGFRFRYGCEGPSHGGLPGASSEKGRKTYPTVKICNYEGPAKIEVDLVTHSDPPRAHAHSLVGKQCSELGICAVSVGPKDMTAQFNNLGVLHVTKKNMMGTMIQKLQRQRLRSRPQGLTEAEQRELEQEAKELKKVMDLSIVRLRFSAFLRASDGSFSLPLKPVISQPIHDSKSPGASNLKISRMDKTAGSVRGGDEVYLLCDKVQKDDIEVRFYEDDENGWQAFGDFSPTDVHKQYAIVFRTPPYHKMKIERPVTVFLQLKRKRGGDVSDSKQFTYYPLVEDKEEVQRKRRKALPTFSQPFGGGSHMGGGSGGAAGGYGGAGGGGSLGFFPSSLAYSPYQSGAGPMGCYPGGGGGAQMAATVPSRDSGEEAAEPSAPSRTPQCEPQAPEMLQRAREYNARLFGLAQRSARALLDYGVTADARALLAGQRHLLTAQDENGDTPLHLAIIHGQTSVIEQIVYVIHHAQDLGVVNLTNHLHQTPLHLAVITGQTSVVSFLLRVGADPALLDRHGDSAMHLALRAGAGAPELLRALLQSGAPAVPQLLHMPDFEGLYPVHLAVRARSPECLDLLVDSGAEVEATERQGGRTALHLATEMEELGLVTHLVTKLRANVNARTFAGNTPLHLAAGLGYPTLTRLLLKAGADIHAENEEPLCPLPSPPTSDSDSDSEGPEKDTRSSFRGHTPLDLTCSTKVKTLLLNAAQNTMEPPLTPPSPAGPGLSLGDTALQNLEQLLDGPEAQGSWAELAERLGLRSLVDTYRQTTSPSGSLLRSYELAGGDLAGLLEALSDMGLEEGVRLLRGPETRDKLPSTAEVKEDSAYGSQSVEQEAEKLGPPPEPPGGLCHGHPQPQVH
T1 sequence (Q04206 whole entry, looked up): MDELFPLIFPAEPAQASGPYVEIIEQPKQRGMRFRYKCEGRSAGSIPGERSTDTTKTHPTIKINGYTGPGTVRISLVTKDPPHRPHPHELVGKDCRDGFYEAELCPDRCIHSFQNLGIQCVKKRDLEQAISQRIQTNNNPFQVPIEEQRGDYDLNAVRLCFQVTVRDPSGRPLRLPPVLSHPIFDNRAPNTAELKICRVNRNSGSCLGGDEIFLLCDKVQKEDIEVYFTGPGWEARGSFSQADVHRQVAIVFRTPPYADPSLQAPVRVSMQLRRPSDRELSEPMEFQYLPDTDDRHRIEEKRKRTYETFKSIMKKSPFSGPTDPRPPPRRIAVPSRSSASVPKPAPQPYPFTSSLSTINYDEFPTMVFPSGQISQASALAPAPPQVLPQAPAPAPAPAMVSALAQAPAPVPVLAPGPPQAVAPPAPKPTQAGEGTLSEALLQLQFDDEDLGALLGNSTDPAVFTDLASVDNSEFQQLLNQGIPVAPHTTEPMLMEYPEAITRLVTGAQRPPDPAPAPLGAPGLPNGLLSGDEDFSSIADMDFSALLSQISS
In short: (§2)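 HEK-293 at 70% confluence transfected by calcium phosphate with NF-kB luciferase ([…]) and b-Gal ([…]) plasmids, 6–8 h, then fresh serum medium 12 h; treated 48 h, lysed, luciferase read and normalized to b-galactosidase. Three independent experiments.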

[26] = target: T1, Nuclear factor NF-kappa-B complex (Homo sapiens); assay: Inhibition of NFkappaB (unknown origin) expressed in HEK293 cells assessed as reduction in transcriptional activity at 10 uM after 48 hrs by luciferase reporter gene assay; assay type: cell-based; in short: as §2
HEK293 [27] = assay: Increase in Bax expression in HEK293 cells at LC50 level after 48 hrs by Western blot method; assay type: functional, cell-based; conditions: Homo sapiens
HEK293 [28] = assay: Reduction in Bcl-xL expression in HEK293 cells at LC50 level after 48 hrs by Western blot method; assay type: functional, cell-based; conditions: Homo sapiens
HEK293 [29] = assay: Increase in PARP cleavage in HEK293 cells at LC50 level after 48 hrs by Western blot method; assay type: functional, cell-based; conditions: Homo sapiens
HEK293 [30] = assay: Increase in p53 expression in HEK293 cells at LC50 level after 48 hrs by Western blot method; assay type: functional, cell-based; conditions: Homo sapiens
HEK293 [31] = assay: Reduction in NFkappaB expression in HEK293 cells at LC50 level after 48 hrs by Western blot method; assay type: functional, cell-based; conditions: Homo sapiens
HEK293 [32] = assay: Increase in Bax expression in p53 deficient HEK293 cells at LC50 level after 48 hrs by Western blot method; assay type: functional, cell-based; conditions: Homo sapiens
HEK293 [33] = assay: Reduction in Bcl-xL expression in p53 deficient HEK293 cells at LC50 level after 48 hrs by Western blot method; assay type: functional, cell-based; conditions: Homo sapiens
HEK293 [34] = assay: Increase in PARP cleavage in p53 deficient HEK293 cells at LC50 level after 48 hrs by Western blot method; assay type: functional, cell-based; conditions: Homo sapiens
HEK293 [35] = assay: Increase in p53 expression in p53 deficient HEK293 cells at LC50 level after 48 hrs by Western blot method; assay type: functional, cell-based; conditions: Homo sapiens
HEK293 [36] = assay: Reduction in NFkappaB expression in p53 deficient HEK293 cells at LC50 level after 48 hrs by Western blot method; assay type: functional, cell-based; conditions: Homo sapiens
[37] = Binding affinity to GC-28 DNA (unknown origin) minor groove by DAPI staining based spectrophotometry
In short: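 DAPI–DNA complex fluorescence read at 460 nm emission band; test compound added to the preformed complex and loss of fluorescence followed.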

C[C@]1(CO)[C@H]2CC[C@]3(CO3)[C@@H](C/C=C3/C(=O)OC[C@H]3OC(=O)CI)[C@]2(C)CC[C@H]1O
CC50 (HEK293 [1]): 25 µM | LC50 (Vero): 42 µM | Retention_time [2]: 30.2 min

O=c1[nH]cc(F)c(=O)[nH]1 [FLUOROURACIL]
CC50 (HEK293 [1]): 25 µM

COc1cc([C@@H]2c3cc4c(cc3[C@@H](O[C@@H]3O[C@@H]5CO[C@@H](C)O[C@H]5[C@H](O)[C@H]3O)[C@H]3COC(=O)[C@H]23)OCO4)cc(OC)c1O [ETOPOSIDE]
CC50 (HEK293 [1]): 18 µM | LC50 (Vero): 28 µM

C[C@]1(CO)[C@H]2CC[C@]3(CO3)[C@@H](C/C=C3/C(=O)OC[C@H]3OC(=O)CCl)[C@]2(C)CC[C@H]1O
CC50 (HEK293 [1]): 18 µM | LC50 (Vero): 43 µM | Retention_time [2]: 36.5 min

C=C1CC[C@@H]2[C@]3(C)COC(C)(C)O[C@@H]3CC[C@@]2(C)[C@@H]1C/C=C1/C(=O)OC[C@H]1OC(=O)CBr
CC50 (HEK293 [1]): 17 µM | LC50 (Vero): 36 µM

C[C@]1(CO)[C@H]2CC[C@@]3(CO3)[C@@H](C/C=C3/C(=O)OC[C@H]3OC(=O)CCl)[C@]2(C)CC[C@H]1O
CC50 (HEK293 [1]): 31 µM | LC50 (Vero): 37 µM | Retention_time [2]: 37.1 min

C=C1CC[C@@H]2[C@](C)(CO)[C@H](O)CC[C@@]2(C)[C@@H]1C/C=C1/C(=O)OC[C@H]1OC(=O)CBr
Activity (HEK293 [3]): Active | Activity (HEK293 [4]): Active | Activity (HEK293 [5]): Dose-dependent effect | CC50 (HEK293 [1]): 12 µM | LC50 (Vero): 45 µM | CC50 (MCF7): 8.4 µM | LC50 [6]: > 40 µM | Retention_time [2]: 24.5 min | Activity (HEK293 [7]): 60.44% | Activity (HEK293 [8]): 67.33% | Activity (HEK293 [9]): 76.62% | Activity (HEK293 [10]): 88.84% | Activity (HEK293 [11]): 25.16% | Activity (HEK293 [12]): 19.57% | Activity (HEK293 [13]): 14.98% | Activity (HEK293 [14]): 9.01% | Activity (HEK293 [15]): 10.44% | Activity (HEK293 [16]): 10.28% | Activity (HEK293 [17]): 6.69% | Activity (HEK293 [18]): 1.57% | Activity (HEK293 [19]): 3.96% | Activity (HEK293 [20]): 2.82% | Activity (HEK293 [21]): 1.71% | Activity (HEK293 [22]): 0.58% | fold change (FC) (HEK293 [23]): >4 | Activity (HEK293 [24]): Active | inhibition [25]: Dose-dependent effect | fold change (FC) [26]: 5 | Activity (HEK293 [27]): Active | Activity (HEK293 [28]): Active | Activity (HEK293 [29]): Active | Activity (HEK293 [30]): Active | Activity (HEK293 [31]): Active | Activity (HEK293 [32]): inactive | Activity (HEK293 [33]): inactive | Activity (HEK293 [34]): inactive | Activity (HEK293 [35]): inactive | Activity (HEK293 [36]): inactive | Activity [37]: Active

C=C1CC[C@@H]2[C@]3(C)COC(C)(C)O[C@@H]3CC[C@@]2(C)[C@@H]1C/C=C1/C(=O)OC[C@H]1OC(=O)CCl
CC50 (HEK293 [1]): 19 µM | LC50 (Vero): 42 µM
